Experimental data from different studies.

| Compound | host | sample | route | dose | notes | Tmax |
| --- | --- | --- | --- | --- | --- | --- |
| CCc1nc2c(C)cc(N3CCN(CC(=O)N4CC(O)C4)CC3)cn2c1N(C)c1nc(-c2ccc(F)cc2)c(C#N)s1 | human | plasma | intravenous | 0.1 mg | fasted, healthy volunteers | 0 h |
| C=CC(=O)N(C)CCOc1c(N)ncnc1-c1cc(F)cc(NC(=O)c2ccc(C3CC3)cc2F)c1C | human | blood | oral | 60 mg | single dose, healthy volunteers | 1.01 h |
| CC(C)n1cc(C#N)c2cc(-n3cc(C(=O)O)cn3)ccc21 | human | plasma | oral | 100 mg | single dose, fasted, healthy volunteers | 3.5 h |
| Cn1cc(-c2ccc(S(=O)(=O)[C@@H]3C[C@@H](C(=O)NC4(C#N)CC4)N(C(=O)C4(C(F)(F)F)CC4)C3)c(C(F)(F)F)c2)cn1 | human | plasma | oral | 300 mg | single dose, fasted, healthy volunteers | 3.5 h |
| C[C@@H](Nc1cc(F)cc(F)c1)c1cc(C(=O)N(C)C)cc2c(=O)cc(N3CCOCC3)oc12 | human | plasma | oral | 360 mg | single dose, patients | 1.53 h |
| COc1ccc([C@@H]2CN(C(=O)[C@@H](O)CO)C[C@@]2(C)[C@@H](C)O)cc1OC1CN(c2ccc(C)cn2)C1 | human | plasma | oral | 40 mg | single dose, healthy volunteers | 3.88 h |
| CS(=O)(=O)CCC#N | human | plasma | oral | 300 mg | multiple doses, once daily | 1 h |
| CC(C)(Sc1ccncc1-c1ccc(C#N)c2ccccc12)C(=O)O | male human | plasma | oral | 20 mg | single dose, fed, healthy volunteers | 1.25 h |
| C#C[C@]1(COP(=O)(O)OP(=O)(O)OP(=O)(O)O)O[C@@H](n2cnc3c(N)nc(F)nc32)C[C@@H]1O | human | plasma | oral | 200 mg | single dose | 6 h |
| CC(C)(O)c1ccccc1-c1ccc2[nH]c(/C=C/c3ccc(C(F)(F)F)cc3)nc2c1 | male human | plasma | oral | 50 mg | single dose, fasted | 2.9 h |
